High-throughput results deposited in PubChem BioAssay by several laboratories.
Shown are actives, neighbours in structure and some others; about 3.8% of the full set was active somewhere.
T cell HTS: T cell immune modulators affecting CD8 T cell-vesicle binding. 2C CD8+ T cell-vesicle binding, flow cytometry; hits give low values. response (vesicle binding), % at 7 µM. 330,000 compounds, 0.068% hits. AID 2052;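 active means response, share of CD8 T cells binding vesicles, and their 90th percentile fluorescence all below set limits, cut at about 80% in these data, passing the limit was not always enough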;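 further: values below 100% mean blocked vesicle binding to the CD8+ T cells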
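System: murine 2C transgenic CD8+ T lymphocytes; also added: QL9-loaded Drosophila micro-vesicles; times: binding 1.5 h at 37 °C; measured by: flow cytometry, PE anti-B7-1 (FL2) versus Alexa647 anti-CD8 (FL8), PFA-fixed; control set: Peptide-free naked vesicles (low) and QL9 vesicles with 0.7% DMSO vehicle (high)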
B2AR ag: activates human beta-2 adrenergic receptor causing internalization | P07550 | Am2.2-beta2AR cells, FAP receptor internalization, flow cytometry | response, % (no concentration beside the values) | 340,000 compounds, 0.43% hits | AID 504454;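 active means response above a set limit, near 3 SD of response in nonfluorescent compounds, cut at about 42% in these data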
Target sequence (P07550 whole entry, looked up): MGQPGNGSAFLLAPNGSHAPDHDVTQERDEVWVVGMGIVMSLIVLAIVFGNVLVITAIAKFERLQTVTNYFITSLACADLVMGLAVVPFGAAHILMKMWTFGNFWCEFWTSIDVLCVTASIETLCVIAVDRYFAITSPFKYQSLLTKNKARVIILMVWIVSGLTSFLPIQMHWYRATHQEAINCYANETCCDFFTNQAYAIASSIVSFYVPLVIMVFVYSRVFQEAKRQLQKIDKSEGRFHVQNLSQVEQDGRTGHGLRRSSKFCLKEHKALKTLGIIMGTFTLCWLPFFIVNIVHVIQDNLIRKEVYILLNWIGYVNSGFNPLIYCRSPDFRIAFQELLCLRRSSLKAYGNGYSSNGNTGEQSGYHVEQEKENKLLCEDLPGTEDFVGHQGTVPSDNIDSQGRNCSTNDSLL
rCAG binder: molecules binding r(CAG) RNA repeats; r(CAG) RNA repeat, TO-PRO-1 dye displacement fluorescence; inhibition, % at 3 µM; 370,000 compounds, 1.3% hits; AID 651821;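 active means inhibition above the plate cutoff, the mean of all test compounds on that plate plus 3 SD, cut at about 35% in these data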;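 further: 0% = DMSO alone and 100% = 100 µM mitoxantrone as full dye displacement; higher means more dye released from RNA so lower well fluorescence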
MPTP block: blocks calcium-induced mitochondrial swelling | isolated mouse mitochondria, Ca2+ swelling absorbance, 30 min | inhibition, % at 10 µM | 360,000 compounds, 1.4% hits;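 active means inhibition of 50% or more, scaled per plate between neutral and stimulator controls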;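 further: 0% = DMSO wells given calcium and 100% = 1 mM EGTA wells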
V-ATPase pH: yeast V-ATPase proton transport regulation by pHLuorin | S. cerevisiae, pHLuorin cytosolic pH fluorescence | response, % at 10 µM | 350,000 compounds, 0.37% hits; in the data active means response mostly above about 7.3%, no sharp cut-off; inactive means mostly below about 5.4%; further: actives read high
Granule exo inh: lytic granule exocytosis inhibition. TALL-104 LAMP-1 surface exposure, flow cytometry; cells stimulated with thapsigargin and PMA. inhibition, % at 10 µM. 360,000 compounds, 0.66% hits. AID 651702;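 active means inhibition above about 55%, limit read from the data; inconclusive means no clear call, values can overlap the other calls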
rCAG binder conf: r(CAG) RNA repeat binding, confirmation. 4,300 compounds, 70% hits. inhibition, % at 3 µM. shares compounds with rCAG binder. TO-PRO-1 dye displacement fluorescence;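 active means inhibition above a per-plate cutoff, the mean inhibition of sample wells plus 3 SD, cut at about 35% in these data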;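 further: loss of TO-PRO-1 fluorescence as compound displaces dye from 1x1 AA loop RNA; 0% = DMSO only wells and 100% = 100 µM mitoxantrone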
DNA CAG counter: DNA CAG dye complex inhibition counter-screen; shares compounds with rCAG binder; d(CAG) DNA oligo TO-PRO-1 dye displacement, fluorescence; inhibition, % at 3 µM; 4,300 compounds, 94% hits; AID 652068;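 active means inhibition above its plate's cutoff, the mean test-well inhibition plus 3 SD, cut at about 4.8% in these data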;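 further: 0% = DNA dye mix with DMSO and 100% = 100 µM mitoxantrone; hits displace the dye from DNA and so lower well fluorescence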
dCAG dye DR: counter-screen for rCAG binders: inhibitors of DNA CAG TO-PRO-1 complex; shares compounds with rCAG binder; IC50, µM; 250 compounds, 20% hits; AID 686960; DNA CAG/GTC duplex TO-PRO-1 dye displacement fluorescence; in the data active means IC50 below about 10 µM
* marks the source's active call; other numbers are inactive results; i = inactive; u = inconclusive; x = no result shown.

SMILES	T cell HTS	B2AR ag	rCAG binder	MPTP block	V-ATPase pH	Granule exo inh	rCAG binder conf	DNA CAG counter	others
FC(F)(F)c1ccccc1NC(=S)OC1CCC12CCC(c1ccccc1)CC2 (stereo not drawn)	x	x	10	x	x	x	x	x
COc1cccc(/C=C2\CC3(OC(=O)c4ccc(F)cc4)CCCN2C3)c1 (stereo not drawn)	x	x	1	x	x	x	x	x
Cc1ccc(CSc2nnc(SCC(=O)N/N=C/c3ccc(C(=O)O)cc3)s2)cc1	168	-3	43*	3	2	6	41*	11*
Cc1ccc(-c2nc3cc(C)c(Br)c(C)n3c2Cc2cccc(Cl)c2)cc1	x	x	x	0	x	-3	x	x
COc1ccccc1OCCCCCc1c(C)n[nH]c1C	x	3	-7	33	-3	0	x	x
COc1ccccc1NS(=O)(=O)c1cccc(-n2c(O)c(C=Nc3ccccc3C(=O)O)c3ccccc3c2=O)c1	343	28	91*	3	-1	2	91*	73*
Cc1ccc([C@H]2C(C(=O)O)=CC[C@@H](c3cccc(Cl)c3)N2S(=O)(=O)c2ccc(C)cc2)cc1	x	3	19	7	-2	0	x	x
CC1CCN(c2ccc(C(=O)O)cc2NS(=O)(=O)c2ccc(C(C)(C)C)cc2)CC1	x	x	64*	x	x	x	64*	26*
O=C(O)c1ccccc1N/N=C/c1cc(Br)cc(Br)c1O	190	16	45*	48	-4	-2	92*	75*
O=C(c1ccc(Cl)cc1)N1CCc2ccccc21	211	2	2	1	-2	-14	x	x
CN(C)CCCN(C(=O)c1ccc(S(=O)(=O)N2CCCC2)cc1)c1nc2c(F)cc(F)cc2s1	464	2	-7	20	-5	-4	x	x
COc1ccc(-c2nn(-c3ccccc3)cc2/C=C(\CC(=O)O)c2nc3ccccc3s2)cc1OC	155	1	53*	0	-1	-1	64*	22*
CCC(Oc1ccccc1)C(=O)Nc1nnc(C)s1 (stereo not drawn)	515	4	2	-2	4	2	x	x
COc1cccc(-c2coc3c(C)c4oc(=O)c(CCC(=O)O)c(C)c4cc23)c1	278	14	58*	1	-5	24	74*	34*	dCAG dye DR=i
Cc1cccc(NC(=S)NC(NC(=O)c2ccco2)C(Cl)(Cl)Cl)c1 (stereo not drawn)	116	8	3	7	-4	-2	x	x
CCOC(=O)c1c(NS(=O)(=O)c2cccc(OC)c2)sc2c1CCC2	433	8	60*	4	4	-4	69*	23*
COc1ccc(C(=O)Nc2cccc(/C=C(\CCC(=O)O)c3nc4ccccc4s3)c2)cc1	273	16	62*	4	1	-1	76*	38*
O=C(CSc1nc2ccccc2c(=O)n1-c1ccc(Cl)cc1)NNC(=S)Nc1ccccc1	x	x	49*	x	x	x	38*	17*
Cc1ccc(C(=O)N(C)[C@H]2C[C@H]3c4[nH]c5c(-c6cccc(C)c6)cccc5c4CCN3C[C@H]2[C@H](C)O)cc1	x	x	4	x	x	x	x	x
O=C(NC(=S)NNC(=O)c1cc2ccccc2cc1O)c1ccco1	334	6	67*	2	3	1	53*	17*
COc1ccc(CNC(=O)C2CCCN(c3nc4ccccc4o3)C2)cc1 (stereo not drawn)	x	x	2	x	x	x	x	x
CCc1nnc(NS(=O)(=O)c2ccc(NC(=O)/C=C/c3ccccc3Cl)cc2)s1	349	6	86*	0	5	1	82*	54*
O=S(=O)(CC1NCc2cc(F)ccc21)NCc1ccc(F)cc1 (stereo not drawn)	x	x	3	x	x	x	x	x
Cc1ccc([C@H]2C(C(=O)O)=C[C@@H](C(C)(C)C)N2S(=O)(=O)c2ccc(C)cc2)cc1	166	-2	42*	0	4	-2	34	12*
CCN1C(=O)S/C(=C/c2c(OCc3ccc(C(=O)O)cc3)ccc3ccccc23)C1=O	390	-7	50*	2	2	-3	67*	27*
SMILES	T cell HTS	B2AR ag	rCAG binder	MPTP block	V-ATPase pH	Granule exo inh	rCAG binder conf	DNA CAG counter	others
C[C@H]1O[C@@H](n2c3ccc(Cl)cc3c3ccc4c5cc(Cl)ccc5[nH]c4c32)[C@H](O)[C@H](O)[C@H]1O	x	x	78*	x	x	x	54*	43*
CCc1ccc(C)c(OC(=O)c2cncc(Br)c2)c1	270	3	-6	1	-1	-6	x	x
Cc1ccc(NNC(N)=S)cc1Cl	252	-3	1	1	4	6	x	x
Cc1ccccc1C(=O)Nc1cc(S(=O)(=O)N2CCCCC2)ccc1N1CCN(C)CC1	146	-4	-4	28	0	2	x	x
COc1cc2c(cc1NC(=O)CSc1nnc(-c3ccccc3F)n1-c1ccc(C)cc1)oc1ccccc12	x	x	15	x	x	x	x	x
CCc1ccc(NC(=O)CN(c2ccc(OC)cc2)S(=O)(=O)c2c(C)[nH]c(=O)[nH]c2=O)cc1	229	5	40*	0	-1	-4	25	4
COc1ccc(C(=O)/C=C/Nc2ccc(S(=O)(=O)Nc3onc(C)c3C)cc2)cc1	418	8	47*	2	-2	-2	49*	18*
O=C(N/N=C/c1ccc(N2CCOCC2)cc1)c1ccccc1NS(=O)(=O)c1cccs1	202	5	66*	-1	-3	-1	50*	17*
COC(=O)C1=C(C)N(Cc2ccc(C(F)(F)F)cc2)C(=NCc2ccccc2)NC1c1cccc(Cl)c1 (stereo not drawn)	x	x	6	x	x	x	x	x
Oc1ccc(/C=N/N(Cc2ccccc2)c2ccccc2)c(O)c1O	x	2	38*	4	3	-2	45*	25*
C/C(CC(=O)N1CCCC1)=N\NC(=O)c1cc2ccccc2cc1O	94	4	38*	2	8	-3	15	6.2*
NNC(=O)c1cc2ccccc2cc1O	281	8	41*	0	-2	-3	5	4
Cc1cccc(NS(=O)(=O)c2cccc(C(=O)Nc3cccc(C(=O)O)c3)c2)c1	394	2	20	3	0	0	x	x
C=CCc1cc(/C=C2/NC(=O)N(CC)C2=O)cc(OCC)c1OCc1ccc(C(=O)O)cc1	0	14	43*	-1	-4	-5	41*	10*
Cc1ccc(-c2cc(-c3nnc(SCC(=O)Nc4ccc(OCc5ccccc5)cc4)n3N)[nH]n2)cc1	x	x	10	x	x	x	x	x
COC(=O)C1=C(C)N(Cc2ccc(C(F)(F)F)cc2)C(=NCc2ccc(C(F)(F)F)cc2)NC1c1ccccc1C(F)(F)F (stereo not drawn)	x	x	0	x	x	x	x	x
